Experimental data: publication PMC8814381 (EBioMedicine, 2022)

Columns and labels:
[1] = tested on: MDA-MB-231 human breast cancer tumours; type: in vivo, athymic mice; conditions: 0.2–1.0 mg/kg i.v., imaged 6–72 h, PDE unit, normal tissue thigh
In short: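 Female athymic mice, 4–5 weeks old, bore s.c. MDA-MB-231 tumours (1.0 × 10⁶ cells, right back). They received test compound or free dye i.v. (tail vein) at 0.2, 0.5 or 1 mg/kg. Prescans were taken before injection, and 800 nm NIR imaging followed at 6–72 h. The tumour-to-background ratio used ROIs over the whole tumour and over normal tissue (thigh muscle). Statistics: ANOVA.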

[2] = tested on: triple-negative PDX cells (stage IV) tumours; assay: Image-guided tumour resection in a PDX tumour model, recurrence follow-up; type: in vivo, NSG mice; conditions: four weeks after image-guided surgery
In short: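 Female NSG mice, 4–5 weeks old, carried triple-negative PDX (stage IV) tumours in the mammary fat pads. At 200–300 mm³ they were randomized into five groups: test probe, free dye, two control peptide–dye conjugates, or PBS. Agents were given i.v. (tail vein) at an equivalent of 0.5 mg/kg. After 24 h, tumours were excised with a ~2 mm margin under NIR camera guidance (not for PBS). Wounds were sutured, and recurrence was assessed 4 weeks later.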

[3] = tested on: TNBC MDA-MB-231 or ER-positive IOWA-1T tumours; assay: Intraoperative imaging of orthotopic MFP xenografts, recurrence follow-up; type: in vivo, athymic mice; conditions: 0.5 mg/kg i.v.; for average volume of the recurrent tumours: four weeks after tumour resection
In short: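 MDA-MB-231 or IOWA-1T cells were injected s.c. at the nipple base into the fourth abdominal fat pad of athymic mice. Once tumours formed, mice received PBS, free dye or test compound at 0.5 mg/kg i.v. After 24 h, tumours were resected with a 2 mm margin under NIR camera monitoring. PBS controls were resected by palpation and direct visualization only. Adverse events during removal and later recurrence at the resection site were recorded.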

[4] = tested on: multiple subtypes of breast cancer; assay: Overall recurrence in multiple breast cancer animal models; type: in vivo, mice
[5] = cited from earlier work
PDX tumour margins = assay: Histological analysis; type: in vivo, NSG mice; conditions: PDX model, H&E and Ki-67, sixteen mammary tissue samples from eight mice
In short: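 Tumour-margin tissue (~2 mm³) taken at the 6 and 12 o'clock positions around resected PDX tumours in NSG mice. Samples were fixed 24 h in buffered 3.7% formalin, then moved to 70% ethanol. They were paraffin-embedded and cut into 4 μm sections for staining.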

Row | Molecule | tumour/normal tissue ratio of NIR signal [1] | average volume of the recurrent tumours [2] | adverse events related to administration during tumour removal [3] | average volume of the recurrent tumours [3] | average recurrent tumour volume, multiple subtypes of breast cancer ([4]; Figures 4,6 pooled) | stability [5] | water solubility [5] | positive margin rate (PDX tumour margins) | specificity ([4]; from tumour recurrence rate 8%, N = 2/24)
1 | CC1(C)C(/C=C/C=C/C=C/C=C2\N(CCCCS(=O)(=O)O)c3ccc4ccccc4c3C2(C)C)=[N+](CCCCS(=O)(=O)[O-])c2ccc3ccccc3c21 [ICG, indocyanine green] | ~1 | 1952 mm^3 | no apparent adverse events | 423 mm^3 | 1188 mm^3 |  |  |  | 
2 | p28: Pseudomonas aeruginosa azurin-derived cell-penetrating peptide, tested in two phase I clinical trials |  |  |  |  |  | stable | highly water soluble |  | 
3 | ICG-p28: NIR fluorescence imaging probe composed of tumour-targeting peptide p28 and the NIR dye indocyanine green (ICG) |  | 403 mm^3 | no apparent adverse events | 197 mm^3 |  |  |  | malignant cell free margin | 92%
